The structures appear in SMILES notation. Active and inactive are the calls of the source. A value given as a limit tells only on which side of the number the result lay.

In one series the test system is Plasmodium falciparum. Kind of series: Antiplasmodial activity against chloroquine-sensitive Plasmodium falciparum NF54 by lactate dehydrogenase assay. It is filed as functional, organism-based. The method in brief: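 Dose-response format against chloroquine-susceptible NF54 parasites, with lactate dehydrogenase activity as the parasite-viability marker.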
Series [1] is described as follows: Cytotoxicity against mouse C3H10T1/2 cells assessed as effect on cell viability at 10 uM relative to control. In kind it is cell-based, C3H 10T1/2. The conditions noted are these: read-out: Activity. The method in brief:
(§1)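 Single-concentration primary screen at 10 µM in an osteoblast differentiation assay for Hedgehog signalling inhibition, with cell viability monitored alongside. Hits were defined as at least 50% inhibition of signalling with <20% impact on cell viability.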

For the next series, the system named is C3H 10T1/2. Briefly: Inhibition of Hedgehog signaling pathway in mouse C3H10T1/2 cells assessed as reduction in osteoblast differentiation at 10 uM measured after 96 hrs by alkaline phosphatase CDP-star substrate based luminescence assay relative to control. In kind it is cell-based. In outline: as §1
Series [2] in a line: Inhibition of Hedgehog signaling pathway in mouse C3H10T1/2 cells assessed as reduction in osteoblast differentiation measured after 96 hrs by alkaline phosphatase CDP-star substrate based luminescence assay. It is filed as cell-based. The conditions noted are these: C3H 10T1/2, 96 h.

Take `CN1C2CC(S(C)(=O)=O)C1Cc1c(-c3ccccc3)ccnc12` (centres undefined): in the series with Plasmodium falciparum, the result was Active.
On to `CN(Cc1ccc(OC(F)(F)F)cc1)C1CCC2C(S(C)(=O)=O)CC1N2C` (centres undefined), for which the IC50 with Plasmodium falciparum was 5.7 µM.
The molecule `CN1C2CC(S(C)(=O)=O)C1C(c1ccc(F)cc1)CC2OCc1ccc(C#N)cc1` (centres undefined) came in with an IC50 in the series on Plasmodium falciparum of 5.5 µM.
Turning to `CN1C2CC(S(C)(=O)=O)C1Cc1cccnc12` (centres undefined), in the series with Plasmodium falciparum, the result was Active.
Turning to `CS(=O)(=O)C1CC2c3c(c4ccccc4n3CC#N)CC1N2Cc1ccccc1` (centres undefined), the viability at 10 µM in series [1] was below 20%. Also, the inhibition in the series with C3H 10T1/2 is above 50%. Moreover, in series [2], the concentration giving a half-maximal response (EC50) came to 4.2 µM.
In the series on Plasmodium falciparum, `CS(=O)(=O)C1CC2C(=O)c3n[nH]c(C(=O)O)c3C1N2Cc1ccccc1` (centres undefined) yielded an IC50 of 5.4 µM.
`CN1C2CC(S(=O)(=O)N(C)C)C1Cc1cccnc12` (centres undefined): the outcome in the series on Plasmodium falciparum was Active.
Still for that read-out and setting: with `CS(=O)(=O)C1CC2c3ncccc3CC1N2Cc1ccccc1` (centres undefined) the entry was “Active”.
Take `CS(=O)(=O)C1CC2c3c(c4ccccc4n3S(C)(=O)=O)CC1N2Cc1ccccc1` (centres undefined): in series [1], the viability at 10 µM is below 20%. Also, the inhibition in the series with C3H 10T1/2 is above 50%. Also, the EC50 in series [2] was found to be 4.4 µM.
In the case of `CN1C2CC(S(C)(=O)=O)C1C1CN(c3ccccn3)CC1C2O` (centres undefined), the half-maximal inhibitory concentration (IC50) in the series with Plasmodium falciparum is 5.4 µM.

A word on the IC50: it is the concentration at which inhibition is half-maximal. Higher therefore signals weaker potency in that assay. By inhibition is commonly meant the drop in the measured response relative to a control, in per cent. For orientation: EC50 means the concentration at which the effect is half-maximal.

For the origin of these results see ChEMBL document CHEMBL4627349, “Synthesis and evaluation of the performance of a small molecule library based on diverse tropane-related scaffolds” (Bioorg Med Chem, 2020).
